Diaph act CS = counter-screen for diaphorase-based assays: diaphorase activators and chemical reducers. Diaphorase/resazurin coupled assay, resorufin fluorescence, 16 min; stronger effect = higher value; 1 = vehicle wells, 0 = NADH-free wells. activation factor at 20 µM. actives 0.005% (n = 190,000);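 active = diaphorase activity raised at least twofold by the compound at 20 µM; inactive = activation factor below 2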
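Test system: Clostridium kluyveri diaphorase, purified enzyme; input: enzyme 0.07 U/mL final; buffer or medium: 50 mM HEPES pH 7.4 with 4.542 mM MgCl2, 0.005% Tween 20; also added: 0.114 mM NADH and 0.1 mM resazurin, final amounts; schedule: 16 min enzyme reaction, ambient temperature; technique: fluorescence of resorufin, 544 nm excitation, 590 nm emission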
WT yeast gro inh = growth inhibition of WT yeast, mitochondrial fusion screen | actives 2.1% (n = 190,000) | AID 1362 | inhibition, % at 10 µM | mitochondrial fusion phenotypic screen, WT strain; in the data active = inhibition above about 58%; tested in S. cerevisiae
Diaphorase inh = counter-screen for diaphorase-based assays: diaphorase inhibitors and chemical oxidizers | diaphorase resazurin-to-resorufin fluorescence, NADH, 16 min; bacterial (C. kluyveri) enzyme, not human | inhibition, % at 20 µM | actives 0.69% (n = 190,000);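 active = primary screen inhibition at 20 µM above a set limit, cut at about 50% in these data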;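 also: plate controls were DMSO with full reaction for no effect and wells lacking NADH for full effect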
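Assay system: diaphorase enzyme from Clostridium kluyveri; Input: enzyme working solution with 0.14 U/mL diaphorase; Timing: 16 min at room temperature; Technique: resorufin fluorescence, excitation 544 nm, emission 590 nm; Benchmarks: positive control minus NADH, DMSO neutral control.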
KCC2 mod = KCC2 (human) Cl- transport modulation; B-score of Tl+ flux slope (higher = more flux/activation; lower = inhibition) at 10 µM; KCC2 cells, thallium flux FluoZin-2 fluorescence; Q9H2X9; actives 2.2% (n = 190,000);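 active = thallium flux slope and its plate-corrected score both differing from the plate sample mean at a set confidence after two filtering rounds, in either direction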;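 also: slope of fluorescence scaled to starting intensity during 10 to 20 s after thallium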
L major viab = reduces viability of Leishmania major promastigotes. resazurin fluorescence viability. inhibition, % at 10 µM. actives 9% (n = 200,000). AID 1063; in the data active = inhibition above about 50%;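 also: promastigotes grown with compound for 44 hours at 28 °C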
ROMK mod = human ROMK K+ channel modulation, primary screen; P48048; Tet-inducible ROMK, thallium flux fluorescence; actives lie on both sides; B-score at 10 µM; actives 2% (n = 130,000);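 active = signal ratio slope over the read window, or its plate-corrected B-score, at least 3 SD from the plate mean, either direction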;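 also: B-score of the F/F0 ratio slope over 7 to 12 s after thallium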
Target sequence (P48048 whole entry, looked up): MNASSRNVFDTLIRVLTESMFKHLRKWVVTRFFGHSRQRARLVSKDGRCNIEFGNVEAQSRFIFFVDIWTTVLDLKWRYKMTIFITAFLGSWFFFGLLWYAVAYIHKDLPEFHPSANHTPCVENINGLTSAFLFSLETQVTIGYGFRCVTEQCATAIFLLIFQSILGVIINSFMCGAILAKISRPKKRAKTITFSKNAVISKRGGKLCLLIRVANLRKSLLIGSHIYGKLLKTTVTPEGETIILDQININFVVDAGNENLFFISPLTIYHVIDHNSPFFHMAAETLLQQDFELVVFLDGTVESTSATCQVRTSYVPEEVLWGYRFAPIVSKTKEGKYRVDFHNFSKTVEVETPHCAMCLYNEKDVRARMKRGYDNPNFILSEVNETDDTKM
* marks the source's active call; other numbers are inactive results; . = no result given. A selection: hits, their analogues and other compounds. The true share with any hit is near 12%.

SMILES | Diaph act CS | WT yeast gro inh | Diaphorase inh | KCC2 mod | L major viab | ROMK mod
COc1ccc(C(C)=O)cc1CC(C(=O)c1ccccc1)N(C)C (stereo unspecified) | 0.9 | -3.7 | 9.7 | 0.133 | -2.8 | 0.228
CC(C)COP(=O)(OCC(C)C)C(O)c1cccnc1 (stereo unspecified) | 0.8 | 1.5 | 15.1 | 0.112 | 15.0 | -0.316
CN1CCc2nc(SCc3ccccc3Br)c(C#N)cc2C1 | 0.7 | 55.6 | 27.0 | 0.898 | 64.8* | 1.2
CCC(C)N1C(=O)NC(=O)C2(Cc3c(ccc4ccccc34)N(C)C2)C1=O (stereo unspecified) | 0.3 | 13.9 | 73.8* | -2.59 | 21.7 | -2.47
O=C(Nc1nc(-c2ccccc2)c(-c2ccccc2)s1)c1ccc(S(=O)(=O)N(CCCl)CCCl)cc1 | 0.9 | -11.5 | 8.4 | 1.26 | 73.7* | -0.429
CCN1CCN(S(=O)(=O)c2cnc(Cl)c(Br)c2)CC1 | 0.9 | -45.2 | 5.0 | 0.833 | -1.3 | .
O=c1c2ccccc2nc(-c2ccc(Cl)cc2Cl)n1-c1nccs1 | 0.8 | -0.8 | 20.2 | -1.55 | 41.9 | .
CCCC1(CCC)C(=O)NC(=Nc2ccccc2)NC1=O | 0.8 | 8.2 | 22.3 | 0.552 | -1.1 | .
Cc1ccsc1C(=O)C1CCCN(Cc2cnc(N3CCCC3)s2)C1 (stereo unspecified) | 1 | -0.8 | -2.0 | -0.135 | -3.5 | -0.0202
Cc1ccc(N/N=C/c2c(O)n(-c3ccccc3)c(=O)[nH]c2=O)cc1 | 0.8 | 51.8 | 18.2 | -0.364 | 92.1* | 0.628
Cc1cccc(NP(=O)(Oc2ccccc2F)Oc2ccccc2F)c1 | 0.7 | 57.6 | 30.0 | 0.0223 | 56.8* | .
Fc1ccc(Cn2nnnc2C(c2ccc(Cl)cc2)N2CC=C(c3ccc(F)cc3)CC2)cc1 (stereo unspecified) | 0.9 | 28.5 | 11.4 | -0.173 | 98.7* | -0.903
O=c1c2ccccc2nc(-c2ccc(-c3ccccc3)cc2)n1-c1ccncc1 | 0.6 | 2.3 | 37.7 | . | 72.8* | .
CCN(CC)CC(=O)Nc1ccc(Cl)cc1C(=O)c1ccccc1 | . | -21.0 | . | 0.97 | 13.9 | .
Cc1ccc(S(=O)(=O)N2CC3CC(C2)c2cccc(=O)n2C3)cc1 (stereo unspecified) | 0.9 | 7.5 | 8.0 | . | -7.2 | .
O=C1NC(=S)NC(=O)C1=Cc1cccn1-c1ccc(O)cc1 | 0.7 | -11.8 | 33.4 | -1.24 | 100.0* | .
Cc1cc(C)cc(N2C(=O)NC(=O)/C(=C\c3cccn3-c3ccc(Cl)cc3)C2=O)c1 | 1.1 | -13.6 | -6.3 | 0.00564 | 92.0* | -0.476
CC(C)(C)C(O)C(Oc1ccc(Cl)cc1)n1cncn1 (stereo unspecified) | 0.8 | -60.5 | 21.1 | -0.639 | 82.1* | .
Cc1c(/C=N/O)c2ccccc2n1C | 0.9 | -19.8 | 5.9 | -1.09 | -3.5 | -0.242
CN1CCN(Cc2ccc(N)cc2)CC1 | 1 | 6.8 | 0.2 | . | -4.2 | .
CCN1CCC2(CC1)NC(=O)c1ccccc1O2 | 1 | 4.1 | 4.6 | -0.0804 | -3.5 | 0.491
CSc1ccc(C(=O)C2CCCN(CCCn3cccn3)C2)cc1 (stereo unspecified) | 1.2 | 1.1 | -21.6 | . | 85.7* | -0.335
CSc1ccc(C(=O)C2CCCN(C)C2)cc1 (stereo unspecified) | 1 | 4.8 | -1.1 | 0.283 | 72.3* | 0.595
CCOc1ccc(C2(C#N)CC[N+](C)(C)CC2)cc1 | 0.9 | -4.2 | 5.8 | . | -3.3 | .
COCCn1c(-c2ccccc2)cc(C(=O)O)c1C | . | . | . | 0.502 | -6.3 | 0.0169
SMILES | Diaph act CS | WT yeast gro inh | Diaphorase inh | KCC2 mod | L major viab | ROMK mod
CC(=O)NCC(=O)Nc1ccc(Br)cc1C(=O)c1ccccc1 | . | . | . | -0.1 | . | .
CN1C(=O)/C(=C/c2cccn2-c2ccc3ccccc3c2)C(=O)NC1=S | 0.8 | 27.4 | 16.2 | -0.0111 | 100.4* | -0.505
c1ccc(NC2=NCCS2)cc1 | . | . | . | 0.837 | . | 0.784
O=C(CN1CC=C(c2ccccc2)CC1)Nc1cc(Cl)ccc1Cl | 1 | 23.7 | -0.2 | -0.464 | 54.7* | -0.512
CN1C(=O)N(C)C(=O)C2(Cc3c(nc4ccccn4c3=O)N3CCc4ccccc4C32)C1=O (stereo unspecified) | 0.7 | 11.6 | 31.4 | 0.229 | 70.3* | 1.87
CCn1ccnc1CN1CCCC(C(=O)c2ccc(SC)cc2)C1 (stereo unspecified) | 1 | 13.8 | -4.7 | -0.299 | 9.4 | -0.87
O=C(O)C1C2c3ccccc3C(c3ccccc32)C1C(=O)Nc1ccccc1 (stereo unspecified) | 1 | 6.0 | -1.0 | 1.16 | 73.2* | 1.11
O=c1[nH]c(=S)n(Cc2ccc(F)cc2)c(O)c1C=NCc1cccnc1 | 1 | 1.6 | 1.3 | -0.429 | -1.8 | 0.145
COc1ccc(N2CC2c2ccncc2)cc1 (stereo unspecified) | 1 | -12.3 | 0.3 | 0.333 | 0.7 | -0.774
CCSc1cc(C2C(C#N)=C(N)Oc3n[nH]c(C)c32)c(C)o1 (stereo unspecified) | 0.8 | 2.7 | 19.7 | -0.691 | 94.0* | .
c1cc(CCN2CCCC2)ccn1 | . | . | . | 0.676 | . | .
CSc1ccc(C(=O)C2CCCN(Cc3cnc(SC)nc3)C2)cc1 (stereo unspecified) | 0.8 | 33.8 | 21.0 | 0.122 | 93.7* | -1.06
O=C(CN1CC=C(c2ccccc2)CC1)Nc1c(Cl)cccc1Cl | 0.9 | -30.8 | 14.5 | -0.386 | 5.1 | -0.495
O=P(Nc1cccc(F)c1)(Oc1ccccc1F)Oc1ccccc1F | . | . | . | -0.242 | . | -0.225
CCC(=NCCN1CCCCC1)c1c(O)n(C)c(=O)n(C)c1=O | 1 | -5.8 | 4.4 | 0.731 | -7.5 | 1.07
COc1ccc(Cn2c(O)c(C=NCCN3CCOCC3)c(=O)[nH]c2=O)cc1 | 0.9 | -17.6 | 9.3 | 9.08* | -6.7 | 0.078
COc1cccc(NP(=O)(Oc2ccc(Cl)cc2)Oc2ccc(Cl)cc2)c1 | 0.7 | 63.4* | 26.3 | -0.0525 | 9.3 | 1.29
CCOc1cccc(OCC)c2c(C)[n+](CC3CCCO3)c(C)c1-2 (stereo unspecified) | 0.7 | 16.3 | 31.4 | -1.16 | 92.7* | -0.00363
Cc1ccsc1C(=O)C1CCCN(Cc2cccc(-n3cccn3)c2)C1 (stereo unspecified) | 1.1 | 12.5 | -9.6 | . | 57.6* | 0.0446
CN1CCCC(C(=O)c2ccccc2)C1 (stereo unspecified) | 0.9 | 12.2 | 10.9 | 0.422 | -5.4 | .
Fc1ccc(C2=CCN(C(c3ccc(Cl)cc3)c3nnnn3Cc3ccccc3)CC2)cc1 (stereo unspecified) | 0.8 | 24.8 | 17.8 | 0.893 | 38.4 | -0.0818
CC(NCc1ccccc1C(F)(F)F)C(O)c1ccccc1 (stereo unspecified) | 1.2 | -7.4 | -21.6 | -0.158 | 15.9 | -0.901
